Results as given in ChEMBL document CHEMBL5058577, “EUbOPEN Chemogenomics Library 2 (Multiplex)” (2022).

Tested on: U2OS
Test: Multiplex assay against U2OS
Format: toxicity, cell-based
Conditions: human
Procedure, shortened: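 Hoechst33342, BioTracker Green Microtubule Cytoskeleton Dye, MitoTracker Red and Annexin V Alexa Fluor 680 were added to live cells at seeding, and imaging on a CQ1 microscope at 37°C and 5% CO2 followed compound addition. Gating by CellPathfinder machine learning separated cells into Hoechst high-intensity objects or normal cells, then normal cells into healthy, pyknosed or fragmented nuclei, then pyknosed cells into mitotic or apoptotic. Per cents of healthy-nucleus cells are reported for the tubulin, mitochondrial-mass and membrane-permeability phenotypes.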

[1] = 12 h, 1 µM, compound concentration 1 uM, replicate 1
[2] = 12 h, 1 µM, compound concentration 1 uM, replicate 2
[3] = 12 h, 10 µM, compound concentration 10 uM, replicate 1
[4] = 12 h, 10 µM, compound concentration 10 uM, replicate 2
[5] = 24 h, 1 µM, compound concentration 1 uM, replicate 1
[6] = 24 h, 1 µM, compound concentration 1 uM, replicate 2
[7] = 24 h, 10 µM, compound concentration 10 uM, replicate 1
[8] = 24 h, 10 µM, compound concentration 10 uM, replicate 2
[9] = 48 h, 1 µM, compound concentration 1 uM, replicate 1
[10] = 48 h, 1 µM, compound concentration 1 uM, replicate 2
[11] = 48 h, 10 µM, compound concentration 10 uM, replicate 1
[12] = 48 h, 10 µM, compound concentration 10 uM, replicate 2

## Cc1ccc(/C(=C\CN2CCCC2)c2ccccn2)cc1 [TRIPROLIDINE]
[1]
  Population Apoptotic (%): 85%
  Population Fragmented Nuclei (%): 29%
  Population Healthy Nuclei (%): 61%
  Population Hoechst High Intensity Objects (%): 2%
  Population Membrane Permeable-Phenotype (%): 4%
  Population Mitochondria Different-Phenotype (%): 2%
  Population Mitotic Cells (%): 15%
  Population Normal (%): 97%
  Population Pyknosed Nuclei (%): 8%
  Population Tubulin-Different-Phenotype (%): 1%
  Total Cell Count: 244
[2]
  Population Fragmented Nuclei (%): 18%
  Population Healthy Nuclei (%): 70%
  Population Hoechst High Intensity Objects (%): 3%
  Population Membrane Permeable-Phenotype (%): 6%
  Population Mitochondria Different-Phenotype (%): 1%
  Population Mitotic Cells (%): 14%
  Population Normal (%): 96%
  Population Pyknosed Nuclei (%): 11%
  Population Tubulin-Different-Phenotype (%): 5%
  Total Cell Count: 126
[3]
  Population Apoptotic (%): 87%
  Population Fragmented Nuclei (%): 25%
  Population Healthy Nuclei (%): 64%
  Population Hoechst High Intensity Objects (%): 3%
  Population Membrane Permeable-Phenotype (%): 29%
  Population Mitochondria Different-Phenotype (%): 23%
  Population Mitotic Cells (%): 12%
  Population Normal (%): 96%
  Population Pyknosed Nuclei (%): 9%
  Population Tubulin-Different-Phenotype (%): 24%
  Total Cell Count: 264
[4]
  Population Apoptotic (%): 75%
  Population Fragmented Nuclei (%): 15%
  Population Healthy Nuclei (%): 77%
  Population Hoechst High Intensity Objects (%): 0%
  Population Membrane Permeable-Phenotype (%): 14%
  Population Mitochondria Different-Phenotype (%): 18%
  Population Mitotic Cells (%): 25%
  Population Normal (%): 99%
  Population Pyknosed Nuclei (%): 7%
  Population Tubulin-Different-Phenotype (%): 15%
  Total Cell Count: 114
[5]
  Population Apoptotic (%): 89%
  Population Fragmented Nuclei (%): 23%
  Population Healthy Nuclei (%): 66%
  Population Hoechst High Intensity Objects (%): 1%
  Population Membrane Permeable-Phenotype (%): 4%
  Population Mitochondria Different-Phenotype (%): 3%
  Population Mitotic Cells (%): 10%
  Population Normal (%): 98%
  Population Pyknosed Nuclei (%): 9%
  Population Tubulin-Different-Phenotype (%): 2%
  Total Cell Count: 297
[6]
  Population Apoptotic (%): 81%
  Population Fragmented Nuclei (%): 20%
  Population Healthy Nuclei (%): 68%
  Population Hoechst High Intensity Objects (%): 4%
  Population Membrane Permeable-Phenotype (%): 9%
  Population Mitochondria Different-Phenotype (%): 6%
  Population Mitotic Cells (%): 18%
  Population Normal (%): 96%
  Population Pyknosed Nuclei (%): 11%
  Population Tubulin-Different-Phenotype (%): 5%
  Total Cell Count: 150
[7]
  Population Apoptotic (%): 75%
  Population Fragmented Nuclei (%): 27%
  Population Healthy Nuclei (%): 62%
  Population Hoechst High Intensity Objects (%): 2%
  Population Membrane Permeable-Phenotype (%): 12%
  Population Mitochondria Different-Phenotype (%): 15%
  Population Mitotic Cells (%): 24%
  Population Normal (%): 97%
  Population Pyknosed Nuclei (%): 10%
  Population Tubulin-Different-Phenotype (%): 8%
  Total Cell Count: 320
[8]
  Population Apoptotic (%): 78%
  Population Fragmented Nuclei (%): 19%
  Population Healthy Nuclei (%): 70%
  Population Hoechst High Intensity Objects (%): 1%
  Population Membrane Permeable-Phenotype (%): 11%
  Population Mitochondria Different-Phenotype (%): 13%
  Population Mitotic Cells (%): 21%
  Population Normal (%): 98%
  Population Pyknosed Nuclei (%): 9%
  Population Tubulin-Different-Phenotype (%): 6%
  Total Cell Count: 149
[9]
  Population Apoptotic (%): 86%
  Population Fragmented Nuclei (%): 17%
  Population Healthy Nuclei (%): 73%
  Population Hoechst High Intensity Objects (%): 2%
  Population Membrane Permeable-Phenotype (%): 3%
  Population Mitochondria Different-Phenotype (%): 3%
  Population Mitotic Cells (%): 13%
  Population Normal (%): 97%
  Population Pyknosed Nuclei (%): 9%
  Population Tubulin-Different-Phenotype (%): 3%
  Total Cell Count: 398
[10]
  Population Apoptotic (%): 76%
  Population Healthy Nuclei (%): 75%
  Population Hoechst High Intensity Objects (%): 3%
  Population Membrane Permeable-Phenotype (%): 5%
  Population Mitotic Cells (%): 23%
  Population Normal (%): 96%
  Population Pyknosed Nuclei (%): 6%
  Population Tubulin-Different-Phenotype (%): 4%
  Total Cell Count: 209
[11]
  Population Apoptotic (%): 86%
  Population Fragmented Nuclei (%): 24%
  Population Healthy Nuclei (%): 65%
  Population Hoechst High Intensity Objects (%): 2%
  Population Membrane Permeable-Phenotype (%): 11%
  Population Mitochondria Different-Phenotype (%): 8%
  Population Mitotic Cells (%): 13%
  Population Normal (%): 97%
  Population Pyknosed Nuclei (%): 9%
  Population Tubulin-Different-Phenotype (%): 7%
  Total Cell Count: 453
[12]
  Population Apoptotic (%): 89%
  Population Fragmented Nuclei (%): 15%
  Population Healthy Nuclei (%): 74%
  Population Hoechst High Intensity Objects (%): 4%
  Population Membrane Permeable-Phenotype (%): 9%
  Population Mitotic Cells (%): 10%
  Population Normal (%): 95%
  Population Tubulin-Different-Phenotype (%): 6%
  Total Cell Count: 203
